# Assay results as given in the EternaBench riboswitch data.
# Test system: MS2 coat protein
# Experiment: apparent Kd, MS2 coat protein; higher = weaker binding; RNA-MaP array; FMN 200 µM where present
# Summary of the method: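 Two titrations, one without ligand and one with constant ligand, were run with SNAP-549-labelled MS2 coat protein from 0.7 or 1.5 nM, doubling to 3 µM. The targets were designs transcribed by stalled E. coli RNA polymerase on Illumina sequencing-chip clusters, in 100 mM Tris-HCl pH 7.5, 80 mM KCl, 4 mM MgCl2, BSA, DTT, yeast tRNA and Tween-20. The apparent Kd is the median of filtered per-cluster binding-curve fits, with green signal normalised to red-channel RNA signal and control-cluster median Fmax.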
# [1] = designed as: OFF switch for flavin mononucleotide, no ligand
# [2] = ligand present: flavin mononucleotide, designed as: OFF switch for flavin mononucleotide
# [3] = designed as: ON switch for flavin mononucleotide, no ligand
# [4] = ligand present: flavin mononucleotide, designed as: ON switch for flavin mononucleotide
Sequence,apparent Kd [1],apparent Kd [2],apparent Kd [3],apparent Kd [4]
CCAUAAAAGAUCCAAAAUUACAACAUGAGGAUCACCCAUGUGCAGGAUAUCGUGACAGUGAAGUACGAGAAGGGCAGACACUGC,0.197 µM,0.208 µM,–,–
CCAUGCGGAUGAGGAUAUUCAUCCAUGAGGAUAGAAGAAGGCGUACAUGAGGAUCACCCAUGUAUACACAUGAGGAUCCCUUAC,0.462 µM,0.42 µM,–,–
CCAUGGCUGUGAGGAUAUGUCUGACAAAGUCAGACAGAAGGUACAUGAGGAUCACCCAUGUGAAGAAAACCACAUUUGCCAUGG,0.006 µM,0.00644 µM,–,–
CCAUGUUAGCAGGAUAUGCUAUUAAUCUUUUAUGCAGAAGGGCUUACAUGAGGAUCACCCAUGUAUUAAGUCUU,0.0114 µM,0.0195 µM,–,–
CCCGCCCGUCGAGGAUAUAUUAUAUGACAACAAACACAUACAUGAGGAUCACCCAUGUCCCAUGUAUAGAAGGCGACCUGCGUC,–,–,0.0748 µM,0.0983 µM
CCCGCGUUUCGCGCCUACAUGAGGAUCACCCAUGUUUGUAGGCAGGAUAUCGUCCGCUCUGCGGGCGAGAAGGGCUGUUGUGGU,–,–,0.0908 µM,0.084 µM
CCCGUCAUCGAGAAGGCCUCAACAUGAGGAUCACCCAUGUUGUAAUAUGGGAGGAUAUCGAUGAUACAGCUACGUUUCGUACCC,–,–,0.0171 µM,0.0058 µM
CCCUCAACAUGAGGAUCACCCAUGUAGGAUAUCGCUAUUGUAAUCAUGAAACAUGAUUACAAUAGCGAGAAGGACAUAUGUUUU,0.026 µM,0.127 µM,–,–
CCCUCACAUGAGGAUCACCCAUGUCAGGAUAUUCGACGGUAAAUUGGCCGUCUUAAAGGAAGAAGGGACGUAAC,0.0125 µM,0.0179 µM,–,–
CCCUGAUUGAGAGGUAGGAGUGGUAGAAGGCGACCGGUGCCAGAUGACAUGAGGAUCACCCAUGUCGAGGAUAUACCACAGAAU,0.0067 µM,0.0122 µM,–,–
CCGAGAAGGAGAGGAUAUGGACAUGAGGAUCACCCAUGUACAUGGGAAUAUAUACUGAAUUUUUACUAGAAGGCUUACAUAAAU,0.0178 µM,0.014 µM,–,–
CCGCAAAAGCAGGAUAUCGUAUCGGAAACGAUACGAGAAGGGUUUACAUGAGGAUCACCCAUGUUCCUUAGCGG,0.0291 µM,0.038 µM,–,–
CCGCUCUUGGUCAGGAUAUCUAUGCGGGCCAGCACAGAGAAGGGACAUGAGGAUCACCCAUGUUUCGGGAUGUA,0.0223 µM,0.0389 µM,–,–
CCGGAAACGGGUAGCCUGACAUGAGGAUCACCCAUGUAAUACGAGGAUAUGGAUCCUAAUUGGAUCCAGAAGGUGUCAGGCUAC,–,–,0.862 µM,0.682 µM
CCGGAAACGGGUAGCCUGACAUGAGGAUCACCCAUGUGAACCGAGGAUAUGGAUCCUAAUUGGAUCCAGAAGGUGGAAGGCUAC,–,–,0.381 µM,0.167 µM
CCGGAAAUACAGGAUAUAGGAGUCGAUAGACUCCUAGAAGGGUAUACAUGAGGAUCACCCAUGUGUCCUACCGG,0.0265 µM,0.0317 µM,–,–
CCGGAAAUGAAGGAUAUAGGAGUCGAUAGACUCCUAGAAGGUCAUACAUGAGGAUCACCCAUGUGUCCUACCGG,0.0158 µM,0.0349 µM,–,–
CCGGAAAUGAAGGAUAUAGGUGUCGAUAGACUCCUAGAAGGUCAUACAUGAGGAUCACCCAUGUGUCCUACCGG,0.0157 µM,0.0326 µM,–,–
CCGGAAAUGCAGGAUAUCGUAUCGGAAACGAUACGAGAAGGGUAUACAUGAGGAUCACCCAUGUGUCCUACCGG,0.0226 µM,0.0214 µM,–,–

Sequence,apparent Kd [1],apparent Kd [2],apparent Kd [3],apparent Kd [4]
CCGGCUUAGUAGGAUAUAGGAGUCGAUAGACACCUAGAAGGACUAACAUGAGGAUCACCCAUGUGUCCUACCGG,0.0143 µM,0.0293 µM,–,–
CCGGUGUCAGGAUAUACGCCAACCACUGAAAAGGUAUGGGCGUAGAAGGGACAUGAGGAUCACCCAUGUCAGUC,0.0228 µM,0.0363 µM,–,–
CCGUUACAUGAGGAUCACCCAUGUGAGGAUAUCGGGAUGACUGGCAGCGUGCGGGACUCGAGAAGGCACUGGGC,0.0461 µM,0.0415 µM,–,–
CCGUUGAUAGGACAGGAUAUGACUGUCGUCACAUGAGGAUCACCCAUGUCCCGGCAAUGCCACCGUUAGAAGGGUCCCGUCUCGG,–,–,0.0188 µM,0.0192 µM
CCUAAGGACACAGGAUAUAGCGUGGUGGCUGGGCUCCAACGGCGAGUGGCGCUAGAAGGGUGACCACAUGAGGAUCACCCAUGU,–,–,0.537 µM,0.214 µM
CCUAAGGAGGUAGGAUAUAGUGUGGUGGCCGGGCUCCCACGGCGAGCGGCACUAGAAGGAUCGCUACAUGAGGAUCACCCAUGU,–,–,0.0102 µM,0.00971 µM
CCUCAGUAAGGAUAUCAGCUUAGUAGGUUGGUAAUGAGAGCUGAGAAGGUACAUGAGGAUCACCCAUGUUAGUU,0.0261 µM,0.0808 µM,–,–
CCUCCACAUGAGGAUCACCCAUGUCACACUCCGUCAGGAUAUAGCCUGCAUCCGCUGUGGCUAGAAGGGACUGCUG,–,–,0.332 µM,0.303 µM
CCUCCACAUUAGGAUAUCGUCACACUAUUGUGACGAGAAGGAAUGACAUGAGGAUCACCCAUGUUAUCGUGAUG,0.0194 µM,0.0498 µM,–,–
CCUCCCUGAGGAUAUCCACCCUCAUACAUGAGGAUCACCCAUGUUCAUCCGUGGCUACCCGGAGAAGGCAGCUCUC,0.0449 µM,0.0418 µM,–,–
CCUCCGUAUUAGGAUAUCGUCCAGGAAACUGGACGAGAAGGAAUGACAUGAGGAUCACCCAUGUUAACGUGAUG,0.0215 µM,0.05 µM,–,–
CCUCGACAUGAGGAUCACCCAUGUAAGGAUAUGUUGACGAGCCAGAAAUGGCUGGUCAACAGAAGGUAUAUGUA,0.0319 µM,0.121 µM,–,–
CCUCGACAUGAGGAUCACCCAUGUCAGGAUAUUGUGUUUUUGGUUUUUUACCUUUAGGCAAGAAGGGAUGUGUG,0.016 µM,0.0214 µM,–,–
CCUCGACGGUAGGAUAUCGUCAAACUAUUGUGAUGAGAAGGACUGACAUGAGGAUCACCCAUGUUAACGUGAUA,0.0203 µM,0.0253 µM,–,–
CCUCGCCCUCUUGCACAUGAGGAUCACCCAUGUUUUACGUACUAGGAUAUAGCUAUGUUCAAUCGUUAGAAGGAGUUCAUGGAU,0.11 µM,0.105 µM,–,–
CCUGGAGGAAAACAGACGAAGUGGCCAGAAGGUGAAUGCCACAUGAGGAUCACCCAUGUUUCGAUCAAGGAUAUGGUUUCUCAC,–,–,0.329 µM,0.161 µM
CCUUCACAUGAGGAUCACCCAUGUGAGGAUAUCCUGCGAGGAUCAAAAGAUCCUCGUGGGAGAAGGCACAUGGA,0.11 µM,0.18 µM,–,–
CGAAAAUUUCAGAAGGACCGAUUCCACAUGAGGAUCACCCAUGUCGAUGGUAGGAUAUGGAGUUGUGGACAGGGCGGAUGUACC,–,–,0.0721 µM,0.00892 µM
CGAAAUGAUAGAGGAUAUGUUUUACAUGAGGAUCACCCAUGUGUACAUGGAUUAAUAUAUAAGUAACAGAAGGCUAUUCAAUCG,0.0186 µM,0.0173 µM,–,–

Sequence,apparent Kd [1],apparent Kd [2],apparent Kd [3],apparent Kd [4]
CGACCCUGAACGAAAUCAUGCAGUCAGGAUAUACAUGAGGAUCACCCAUGUGCGUACCAACUCGUGUAGAAGGGACUUUCAGGG,0.0127 µM,0.0332 µM,–,–
CGACGAGUGGAGAAGGACUUUGACUAGUACAGGGUAGGAUAUCCACAUGAGGAUCACCCAUGUAGGAUACUUAUUGGGCCGCCU,0.0103 µM,0.049 µM,–,–
CGAGCCUAUGUAAGGAUAUCACGAUAAAACCAGCGUGAGAAGGUACAUGAGGAUCACCCAUGUUCACGACUGGC,0.0139 µM,0.0147 µM,–,–
CGAGGUGGAGUGAGGAUAUCGUGUUCGAAAGAACGUGAGAAGGCACAUGAGGAUCACCCAUGUGAUUCUGCUCG,0.0457 µM,0.27 µM,–,–
CGAGUCAUAGCUCCUUAGCCAGCCAGAAGGGUCUACAUGAGGAUCACCCAUGUGGUCUCGAAGGGACAGGAUAUGGAGGGCGUA,0.00539 µM,0.00736 µM,–,–
CGAUAACCACAGAAGGCCCGGGACAUGAGGAUCACCCAUGUAGAAAGUGGGAGGAUAUGUGUACGCGGCAUGCUGACCUCGUGA,–,–,0.21 µM,0.0286 µM
CGAUAGGACAGAGGAUAUACACAUGAGGAUCACCCAUGUGAUUACAACGCGAAAGCGCCAAACAUGUAGAAGGCUGUCCUAUCG,0.0227 µM,0.012 µM,–,–
CGAUAGGACAGAGGAUAUACACAUGAGGAUCACCCAUGUGAUUUCAACGCGAAAGCGCCAAACAUGUAGAAGGCUGUCCUAUCG,0.0259 µM,0.0164 µM,–,–
CGAUAUAUGAAGGGCGAAAGCCCACAUGAGGAUCACCCAUGUAGAAGGCGGGCCGCAACGCGGCCCGAGGAUAUAUAAUAUACA,–,0.00915 µM,–,–
CGAUGAGGAGUGAGGAUAUCGUGUUCGAAAGAACGUGAGAAGGCACAUGAGGAUCACCCAUGUGAUCCUUAUCG,0.0283 µM,0.0679 µM,–,–
CGAUGUUAUGUCAGGAUAUGCGUUGCGAAAGCAAUGCAGAAGGGACAUGAGGAUCACCCAUGUCCUAACCAUCG,0.0123 µM,0.0251 µM,–,–
CGAUGUUGUGUCAGGAUAUGCGUUGCGAAAGCAAUGUAGAAGGGACAUGAGGAUCACCCAUGUUCUAACCAUCG,0.0124 µM,0.0158 µM,–,–
CGCAAACUUGGGUUUAAUGGUGCAUAGGAUAUGCUUGUACAUGAGGAUCACCCAUGUACUAUUGUGCAGAAGGGUGCAUUUGCG,–,–,0.00797 µM,0.00577 µM
CGCAGCGCAGGAUAUACAUGAGGAUCACCCAUGUACUGGCUCGGCACAGGGUCUCAAGGUAGAAGGGUGCAAAU,0.0226 µM,0.0231 µM,–,–
CGCGAACAGGCUAACAUGAGGAUCACCCAUGUGGACUCAUGGUAGGAUAUCGGGAAGGAGGAAACCGAGAAGGGCCGGUGAGCC,–,–,0.498 µM,0.359 µM
CGCUAAGAUGGGUCUAAUGGACCACAGGAUAUGCUUGUACAUGAGGAUCACCCAUGUAAUAUUGUGCAGAAGGGUGGAUUUGCG,–,–,0.0189 µM,0.00703 µM
CGCUAAUAAUUAAUAUUAAUUGUACAGGAUAUGUUACAUGAGGAUCACCCAUGUAUUGGGUUUAAACAGAAGGGUAUAUUAGCG,0.191 µM,0.0814 µM,–,–
CGCUAUUAUGUAGGAUAUACAUUUUUUAUGUAUGUAGAAGGACAUGAGGAUCACCCAUGUAAAUAAAUUUUAAUUAUCAUAGCG,0.0219 µM,0.0183 µM,–,–
